Experimental data from ChEMBL document CHEMBL1123708, “Resolved cis- and trans-2-amino-5-methoxy-1-methyltetralins: central dopamine receptor agonists and antagonists” (1987).
The source made the active and inactive calls. The rule behind the calls is not given here.

Key:
Rattus norvegicus [1] = assay: In vivo DOPA accumulation in reserpine pretreated rat limbic system by subcutaneous administration; assay type: functional; settings: sc
How it was run: (§1)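 Rats received reserpine (5 mg/kg sc) 18 h, test drug sc 60 min and NSD 1015 (100 mg/kg ip) 30 min before death, with saline controls. Limbic or striatal DOPA was measured. Dose for half-maximal decrease was estimated from 4-7-dose curves (n = 3-5), minimal level as % of control.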

Rattus norvegicus [2] = assay: In vivo DOPA accumulation in reserpine pretreated rat striatum system by subcutaneous administration; assay type: functional; settings: sc; how it was run: as §1
Rattus norvegicus [3] = assay: Locomotory activity was determined in non pretreated rats at a dose of 3.2 umol/kg by subcutaneous administration; assay type: functional
How it was run: (§2)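 Untreated rats received test drug sc 5 min before a 30-min session in photocell motility meters, with accumulated counts recorded. Activity is expressed as percent of saline controls, mean ± SEM, n = 3-5. Gross behaviour was observed through a semitransparent mirror. Differences from saline controls were assessed by Student's t test.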

Rattus norvegicus [4] = assay: Locomotory activity was determined in reserpine pretreated rats at a dose of 3.2 umol/kg by subcutaneous administration. Value is the accumulation counts/30 min; assay type: functional
How it was run: (§3)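 Rats were given reserpine 5 mg/kg sc 18 h beforehand, then test drug sc immediately before the activity session. Motor activity was recorded by photocells in motility meters as accumulated counts over 30 min, mean ± SEM, n = 3-4. Gross behaviour was watched for signs of stimulation. Reserpine-only controls were included.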

Rattus norvegicus [5] = assay: Locomotory activity was determined in non pretreated rats at a dose of 0.32 umol/kg by subcutaneous administration; assay type: functional; how it was run: as §2
Rattus norvegicus [6] = assay: Change in rectal temperature induced by DiPr-5,6-ADTN at a dose of 10 umol/kg of compound by subcutaneous administration; assay type: functional
How it was run: (§4)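 Rats received DiPr-5,6-ADTN (0.25 μmol/kg sc) 100 min and test compound sc 40 min before death. Rectal temperature change (°C) was recorded between 60 and 100 min after DiPr-5,6-ADTN. Values are mean ± SEM, n = 4, with Student's t test vs DiPr-5,6-ADTN alone.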

Rattus norvegicus [7] = assay: Change in rectal temperature induced by DiPr-5,6-ADTN at a dose of 40 umol/kg of compound by subcutaneous administration; assay type: functional; how it was run: as §4
Rattus norvegicus [8] = assay: In vivo DOPA accumulation in non pre-treated rat limbic system following s.c. administration.; assay type: functional; settings: sc
How it was run: (§5)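 Rats without pretreatment received test drug sc 65 min and NSD 1015 (100 mg/kg ip) 30 min before death, with saline controls. DOPA was measured in limbic or striatal tissue. Dose for half-maximal change was estimated from 4-5-dose curves (n = 3-5), maximal level as % of control.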

[9] = target: T1, Dopamine receptor (Rattus norvegicus) (UniProt P25115+P19020+P30729+P18901+P61169); assay: Ability to displace the DA receptor agonist DiPr-5,6-ADTN from rat striatal binding sites in vivo at a dose of 40 uM/kg by subcutaneous administration; assay type: organism-based
[10] = target: T1, Dopamine receptor (Rattus norvegicus); assay: Ability to displace the Dopamine receptor agonist DiPr-5,6-ADTN from rat striatal binding sites in vivo at a dose of 10 uM/kg by subcutaneous administration; assay type: organism-based
Rattus norvegicus [11] = assay: In vivo DOPA accumulation in non pre-treated rat striatal system following s.c. administration.; assay type: functional; settings: sc; how it was run: as §5
Rattus norvegicus [12] = assay: Locomotory activity was determined in non pretreated rats at a dose of 13.4 umol/kg by subcutaneous administration; assay type: functional; how it was run: as §2
Rattus norvegicus [13] = assay: ((+)-UH-232) induced locomotor stimulation was determined in non pretreated rats at a dose of 204 umol/kg by subcutaneous administration; assay type: functional
Rattus norvegicus [14] = assay: Change in rectal temperature induced by DiPr-5,6-ADTN at a dose of 13 umol/kg of compound by subcutaneous administration; assay type: functional; how it was run: as §4
Rattus norvegicus [15] = assay: ((+)-UH-232) induced locomotor stimulation was determined in non pretreated rats at a dose of 52 umol/kg by subcutaneous administration; assay type: functional
[16] = target: T1, Dopamine receptor (Rattus norvegicus); assay: In vivo displacement of DiPr-5,6-ADTN from Dopamine receptors in rat striatum; assay type: organism-based
Rattus norvegicus [17] = assay: Change in rectal temperature induced by DiPr-5,6-ADTN at a dose of 204 umol/kg of compound by subcutaneous administration; assay type: functional; how it was run: as §4
Rattus norvegicus [18] = assay: Change in rectal temperature induced by DiPr-5,6-ADTN at a dose of 52 umol/kg of compound by subcutaneous administration; assay type: functional; how it was run: as §4
Rattus norvegicus [19] = assay: Induced locomotor stimulation was determined in non pretreated rats at a dose of 13 umol/kg by subcutaneous administration; assay type: functional
[20] = target: T1, Dopamine receptor (Rattus norvegicus); assay: Ability to displace the Dopamine receptor agonist DiPr-5,6-ADTN from rat striatal binding sites in vivo at a dose of 52 umol/kg by subcutaneous administration; assay type: organism-based
Rattus norvegicus [21] = assay: Induced locomotor stimulation in non pre-treated rats by 52 umol/kg s.c. administration.; assay type: functional
Rattus norvegicus [22] = assay: In vivo DOPA accumulation in reserpine pretreated rat striatum system after 1.4 umol/kg ip; I denotes inactive; assay type: functional, organism-based
Rattus norvegicus [23] = assay: In vivo DOPA accumulation in reserpine pretreated rat limbic system after 1.4 umol/kg ip; I denotes inactive; assay type: functional, organism-based
Rattus norvegicus [24] = assay: Change in rectal temperature induced by DiPr-5,6-ADTN at a dose of 2.7 umol/kg of compound by subcutaneous administration; assay type: functional
How it was run: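 Rats received DiPr-5,6-ADTN at 0.25 μmol/kg sc, then the test compound sc (tested range 2.7–204 μmol/kg) 60 min later. Rectal temperature change was measured between 60 and 100 min after DiPr-5,6-ADTN. Values are mean ± SEM, n = 4, compared with DiPr-5,6-ADTN-only controls by Student's t test.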

Rattus norvegicus [25] = assay: Locomotory activity was determined in non pretreated rats at a dose of 2.7 umol/kg by intraperitoneal administration
Rattus norvegicus [26] = assay: Change in rectal temperature induced by DiPr-5,6-ADTN at a dose of 3.2 umol/kg of compound by subcutaneous administration; assay type: functional; how it was run: as §4
Rattus norvegicus [27] = assay: ((+)-UH-232) induced locomotor stimulation was determined in non pretreated rats at a dose of 3.2 umol/kg by subcutaneous administration; assay type: functional
Rattus norvegicus [28] = assay: Induced locomotor stimulation was determined in non pretreated rats at a dose of 52 uM/kg by subcutaneous administration; assay type: functional; how it was run: as §2
[29] = target: T1, Dopamine receptor (Rattus norvegicus); settings: 204 uM
Rattus norvegicus [30] = assay: Induced locomotor stimulation was determined in non pretreated rats at a dose of 204 umol/kg by subcutaneous administration; assay type: functional
Rattus norvegicus [31] = assay: Locomotory activity was determined in reserpine pretreated rats at a dose of 52 umol/kg by subcutaneous administration. Value is the accumulation counts/30 min; assay type: functional; how it was run: as §3
[32] = target: T1, Dopamine receptor (Rattus norvegicus); settings: 13 uM
Rattus norvegicus [33] = assay: Induced locomotor stimulation in non pre-treated rats by 13 umol/kg s.c. administration.; assay type: functional
[34] = target: T1, Dopamine receptor (Rattus norvegicus); assay: Ability to displace the Dopamine receptor agonist DiPr-5,6-ADTN from rat striatal binding sites in vivo at a dose of 52 uM/kg by subcutaneous administration; assay type: organism-based
Rattus norvegicus [35] = assay: In vivo DOPA accumulation in reserpine pretreated rat striatum system by subcutaneous administration; I denotes inactive; assay type: functional, organism-based; how it was run: as §1
Rattus norvegicus [36] = assay: In vivo DOPA accumulation in reserpine pretreated rat limbic system by subcutaneous administration; I denotes inactive; assay type: functional, organism-based; how it was run: as §1

Q: What does the source list for `CN1CCc2cccc3c2[C@H]1Cc1ccc(O)c(O)c1-3` [APOMORPHINE]?
A: ED50 (Rattus norvegicus [1]): 0.041 µmol/kg; ED50 (Rattus norvegicus [2]): 0.044 µmol/kg; Activity (Rattus norvegicus [3]): 277%; Activity (Rattus norvegicus [4]): 366 counts/30 min; Activity (Rattus norvegicus [5]): 52%

Q: What does the source list for `CCCN(CCC)[C@H]1CCc2c(O)cccc2[C@H]1C`?
A: ED50 (Rattus norvegicus [1]): 0.3 µmol/kg; ED50 (Rattus norvegicus [2]): 0.34 µmol/kg; Activity (Rattus norvegicus [3]): 65%; Body temp change (Rattus norvegicus [6]): 0.1 °C; Body temp change (Rattus norvegicus [7]): -0.2 °C; ED50 (Rattus norvegicus [8]): 0.84 µmol/kg; Activity (Rattus norvegicus [4]): 121 counts/30 min; Binding [9]: 37%; Binding [10]: 90%; ED50 (Rattus norvegicus [11]): 0.84 µmol/kg; Activity (Rattus norvegicus [12]): 171%

Q: Which Activity (Rattus norvegicus [3]) does the source give for `CCCN[C@@H]1CCc2c(OC)cccc2[C@@H]1C` here?
A: 132%

Q: And the Activity (Rattus norvegicus [13])?
A: 29%

Q: What about the Temperature (Rattus norvegicus [14]) of the same compound?
A: 1.3 °C

Q: And the Activity (Rattus norvegicus [15])?
A: 54%

Q: And the Binding [16]?
A: 85%

Q: What about the Temperature (Rattus norvegicus [17]) of the same compound?
A: 0.47 °C

Q: And the Temperature (Rattus norvegicus [18])?
A: 1.05 °C

Q: And the ED50 (Rattus norvegicus [8])?
A: 4.6 µmol/kg

Q: And the Activity (Rattus norvegicus [19])?
A: 95%

Q: And the Binding [20]?
A: 41%

Q: And the Activity (Rattus norvegicus [21])?
A: 159%

Q: And the ED50 (Rattus norvegicus [11])?
A: 4.4 µmol/kg

Q: Which results are given for `O=C(CCCN1CCC(O)(c2ccc(Cl)cc2)CC1)c1ccc(F)cc1` [HALOPERIDOL]?
A: ED50 (Rattus norvegicus [22]): inactive; ED50 (Rattus norvegicus [23]): inactive; Body temp change (Rattus norvegicus [24]): 1.34 °C; ED50 (Rattus norvegicus [8]): 0.19 µmol/kg; Activity (Rattus norvegicus [25]): 3%; ED50 (Rattus norvegicus [11]): 0.19 µmol/kg

Q: With `CCCN(CCC)[C@@H]1CCc2c(OC)cccc2[C@@H]1C` as the compound, how does the Body temp change (Rattus norvegicus [26]) read?
A: -0.03 °C

Q: And the Activity (Rattus norvegicus [27])?
A: 105%

Q: And the Activity (Rattus norvegicus [28])?
A: 24%

Q: And the Activity (Rattus norvegicus [3])?
A: 152%

Q: And the Body temp change (Rattus norvegicus [14])?
A: 1.4 °C

Q: What about the Binding [29] of the same compound?
A: 31%

Q: What about the Activity (Rattus norvegicus [30]) of the same compound?
A: 22%

Q: What about the Binding [16] of the same compound?
A: 83%

Q: What about the Body temp change (Rattus norvegicus [17]) of the same compound?
A: 0.45 °C

Q: What about the Body temp change (Rattus norvegicus [18]) of the same compound?
A: 0.45 °C

Q: What about the Activity (Rattus norvegicus [31]) of the same compound?
A: 4 counts/30 min

Q: And the ED50 (Rattus norvegicus [8])?
A: 12.8 µmol/kg

Q: What about the Binding [32] of the same compound?
A: 61%

Q: What about the Activity (Rattus norvegicus [33]) of the same compound?
A: 78%

Q: What about the Binding [34] of the same compound?
A: 34%

Q: And the Activity (Rattus norvegicus [21])?
A: 70%

Q: What about the ED50 (Rattus norvegicus [11]) of the same compound?
A: 9.6 µmol/kg

Q: And the ED50 (Rattus norvegicus [35])?
A: inactive

Q: What about the ED50 (Rattus norvegicus [36]) of the same compound?
A: inactive
